Sampled rows, rich in hits. Any-hit rate of the full collection: about 1.5%.
HTR2A ag – mouse HTR2A agonism via beta-arrestin recruitment | CHO-K1 mHTR2A beta-arrestin complementation, luminescence; percent of 30 µM serotonin response | activation, % at 7.6 µM | hit rate 0.66% among 360,000 | AID 624169;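 active = activation above a run cutoff, the mean activation of all tested compounds plus 3 SD, cut at about 14% in these data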
APJ agonist – agonists of human APJ apelin receptor; P35414; CHO-K1 APJ PathHunter beta-arrestin, luminescence; 0% DMSO wells, 100% apelin; activation, % at 20 µM; hit rate 0.11% among 330,000;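 active = activation more than six SD over the plate average, tested at 20 µM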
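Incubation: overnight seeding, 90 min compound at 25 °C, 1 h detection; test system: PathHunter CHO-K1 APJ (AGTRL-1) beta-arrestin reporter cells; amount: 1000 cells/well; doses: one dose, 20 µM compound, 1% DMSO; measured by: beta-gal luminescence; measure: agonist-driven arrestin binding to APJ; benchmarks: negative DMSO alone, positive Apelin-13 at 10 nM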
CCR6 antag – blocks CCL20-driven beta-arrestin recruitment at human CCR6 | inhibition, % at 20 µM | hit rate 0.49% among 340,000 | CHO-K1 CCR6 PathHunter beta-arrestin, luminescence, CCL20-stimulated;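 active = compounds whose inhibition of the agonist-driven luminescence signal at 20 µM reaches about 50%, limit read from the data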;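 note: cells stimulated with CCL20 at 14 nM final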
CXCR6 inh – blocks human CXCR6 beta-arrestin recruitment | O00574 | CHO-K1 PathHunter CXCR6 beta-arrestin, luminescence | inhibition, % at 20 µM | hit rate 0.36% among 360,000 | AID 602244; in the data active = inhibition above about 34%, passing the limit was not always enough;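 note: antagonist mode with CXCL16 agonist at 10 nM final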
Target sequence (O00574 whole entry, looked up): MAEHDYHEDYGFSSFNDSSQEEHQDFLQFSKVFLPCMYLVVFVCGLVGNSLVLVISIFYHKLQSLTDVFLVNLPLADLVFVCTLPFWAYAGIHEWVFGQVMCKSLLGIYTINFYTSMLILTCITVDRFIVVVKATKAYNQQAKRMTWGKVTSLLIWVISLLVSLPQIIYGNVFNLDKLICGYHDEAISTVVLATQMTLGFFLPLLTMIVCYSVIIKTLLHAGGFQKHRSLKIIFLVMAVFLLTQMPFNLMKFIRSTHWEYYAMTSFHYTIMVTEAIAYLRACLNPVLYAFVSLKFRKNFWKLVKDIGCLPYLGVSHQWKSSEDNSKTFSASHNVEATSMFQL
NTR1 agonist – activates human neurotensin receptor 1 | P30989 | activation, % at 20 µM | AID 493036 | hit rate 0.17% among 330,000 | NTR1-U2OS beta-arrestin-GFP spot imaging, agonist mode;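 active = activation at or above 40% of the spot to cytoplasm intensity ratio, with at least 20 cells analyzed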
APJ antag – antagonists of human APJ apelin receptor | hit rate 0.32% among 330,000 | CHO-K1 APJ beta-arrestin complementation, luminescence | AID 2521 | inhibition, % at 20 µM;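 active = inhibition above about 40% at 20 µM, limit read from the data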;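 note: cells challenged with 10 nM apelin-13 agonist together with compound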
APJ antag confirm – APJ receptor antagonism confirmation. shares compounds with APJ antag. APJ beta-arrestin recruitment, luminescence, antagonist mode. inhibition, % at 20 µM. hit rate 66% among 950. AID 2766; in the data active = inhibition above about 50%
NTR1 ag confirm – NTR1 (human) agonism, confirmed | activation, % at 20 µM | NTR1-U2OS beta-arrestin-GFP translocation imaging | hit rate 38% among 480 | shares compounds with NTR1 agonist | AID 504550;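 active = mean activation at 20 µM of at least 40%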
CXCR6 confirm – confirmation of human CXCR6 receptor antagonists; shares compounds with CXCR6 inh; CHO-K1 CXCR6 PathHunter beta-arrestin, luminescence; inhibition, % at 20 µM; hit rate 65% among 700;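 active = mean inhibition over four retests above 40%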;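 note: receptor stimulated with 10 nM CXCL16 agonist; beta-galactosidase fragment complementation upon beta-arrestin recruitment to receptor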
Hits are given with their value.

Screening COc1cc(/C=C2\SC(=S)N(NC(=O)c3ccc(O)cc3)C2=O)ccc1O returned HTR2A ag inactive, APJ agonist inactive, CCR6 antag 58.6, CXCR6 inh 42.3, NTR1 agonist inactive, APJ antag 55.9 and APJ antag confirm 91.5.
CC(=O)c1ccc(NC(=O)C[n+]2cccc(C)c2)cc1 was read as HTR2A ag inactive, APJ agonist inactive, CCR6 antag inactive, CXCR6 inh inactive, NTR1 agonist inactive and APJ antag inactive.
For CCOc1cccc(/C=C/c2ccc3cccc(O)c3n2)c1OC the results were HTR2A ag inactive, APJ agonist inactive, CCR6 antag inactive, CXCR6 inh inactive, NTR1 agonist 79, APJ antag 43, APJ antag confirm 72 and NTR1 ag confirm inactive.
Screening COc1cc2c(cc1OC)CN(C(=O)C1CCCN1S(=O)(=O)c1ccc(C)cc1)CC2 (centres undefined) returned HTR2A ag inactive, APJ agonist inactive, CCR6 antag inactive, CXCR6 inh inactive, NTR1 agonist inactive and APJ antag inactive.
Screening CCN(c1ccccc1)S(=O)(=O)c1ccc(Cl)c(NC(=O)CN2C(=O)NC3(CCCC3)C2=O)c1 returned HTR2A ag inactive, APJ agonist inactive, CCR6 antag inactive, CXCR6 inh inactive, NTR1 agonist inactive, APJ antag 41 and APJ antag confirm 66.
Screening COC(=O)c1ccc2c(c1)C(C)(C)C(/C=C/c1ccccc1O)=[N+]2C returned HTR2A ag inactive, APJ agonist inactive, CCR6 antag 89, CXCR6 inh 68, NTR1 agonist 50, APJ antag 63, APJ antag confirm 124, NTR1 ag confirm 51 and CXCR6 confirm 93.
COc1ccc(S(=O)(=O)Cc2ccc(C(=O)NCc3ccccc3)o2)cc1 was read as HTR2A ag inactive, APJ agonist inactive, CCR6 antag inactive, CXCR6 inh inactive, NTR1 agonist inactive and APJ antag inactive.
`CCSc1nnc(NC(=O)CCN2C(=O)C3CCCCC3C2=O)s1` (centres undefined) gave HTR2A ag inactive, APJ agonist inactive, CCR6 antag inactive, CXCR6 inh inactive, NTR1 agonist inactive and APJ antag inactive.
FC(F)(F)c1cnc(NNC(=S)Nc2cccnc2)c(Cl)c1 was read as HTR2A ag inactive, APJ agonist inactive, CCR6 antag 87, CXCR6 inh 71, NTR1 agonist inactive, APJ antag 63, APJ antag confirm 65 and CXCR6 confirm 67.
Cc1ccc(C)c(NC(=O)COC(=O)c2ccc3c(c2)OCCO3)c1 was read as HTR2A ag inactive, APJ agonist inactive, CCR6 antag inactive, CXCR6 inh inactive, NTR1 agonist inactive and APJ antag inactive.
For O=C(Nc1nnc(SCc2ccc(F)cc2)s1)c1ccccn1 the results were HTR2A ag inactive, APJ agonist inactive, CCR6 antag 70, CXCR6 inh 44, NTR1 agonist inactive, APJ antag 78, APJ antag confirm inactive and CXCR6 confirm 50.
For Cc1csc2nc(CNS(=O)(=O)c3ccc4c(c3)OCCO4)cn12 the results were HTR2A ag inactive, APJ agonist inactive, CCR6 antag inactive, CXCR6 inh inactive, NTR1 agonist inactive and APJ antag inactive.
Screening CCC1=NN(C(=O)c2ccc([N+](=O)[O-])cc2)C(O)(c2ccccc2)C1 (centres undefined) returned HTR2A ag inactive, APJ agonist inactive, CCR6 antag 82, CXCR6 inh 64, NTR1 agonist inactive, APJ antag 45, APJ antag confirm 71 and CXCR6 confirm 42.
`O=C(CN1C(=O)c2ccccc2C1=O)NCC(=O)OCC(=O)c1cccc([N+](=O)[O-])c1` gave HTR2A ag inactive, APJ agonist inactive, CCR6 antag inactive, CXCR6 inh inactive, NTR1 agonist inactive, APJ antag 70.3 and APJ antag confirm 102.6.
`CCCCC(=O)N(C)c1c(CC)nc2c(OCCOc3ccc(F)cc3)cccn12` gave HTR2A ag inactive and CXCR6 inh inactive.
`CC(C)c1ccc(S(=O)(=O)N2CCN(C(=O)C3CCCC3)CC2)cc1` gave HTR2A ag inactive, APJ agonist inactive, CCR6 antag inactive, CXCR6 inh inactive, NTR1 agonist inactive and APJ antag inactive.
Screening Cc1ccccc1NC(=S)NNc1ncc(C(F)(F)F)cc1Cl returned HTR2A ag inactive, APJ agonist inactive, CCR6 antag 70, CXCR6 inh 45, NTR1 agonist inactive, APJ antag 45, APJ antag confirm 70 and CXCR6 confirm 53.
For COCCNC(=S)N1CCN(S(C)(=O)=O)CC1 the results were HTR2A ag inactive, APJ agonist inactive, CCR6 antag inactive, CXCR6 inh inactive, NTR1 agonist inactive and APJ antag inactive.
`Cc1cc(C)nc(N/N=C/c2ccccc2OCc2ccc(Br)cc2)n1` gave HTR2A ag inactive, APJ agonist inactive, CCR6 antag inactive, CXCR6 inh inactive, NTR1 agonist inactive and APJ antag inactive.
O=C(c1cccs1)c1cn(CC(=O)N2CCc3ccccc3C2)c2ccccc12 was read as HTR2A ag inactive, APJ agonist inactive, CCR6 antag inactive, CXCR6 inh inactive, NTR1 agonist inactive, APJ antag 42.8 and APJ antag confirm inactive.
Screening O=C(N/N=C/c1cc(Cl)cc([N+](=O)[O-])c1O)NC12CC3CC(CC(C3)C1)C2 returned HTR2A ag inactive, APJ agonist inactive, CCR6 antag inactive, CXCR6 inh inactive, NTR1 agonist inactive, APJ antag 41.7 and APJ antag confirm 70.1.
Screening Cc1ccc(CNc2nc(N)c([N+](=O)[O-])c(Nc3cccc(F)c3)n2)cc1 returned HTR2A ag inactive, APJ agonist inactive, CCR6 antag inactive, CXCR6 inh inactive, NTR1 agonist inactive, APJ antag 41.1 and APJ antag confirm inactive.
Screening COc1cc(C2C(C#N)=C(N)Oc3n[nH]c(-c4cccs4)c32)cc(OC)c1O (centres undefined) returned HTR2A ag inactive, APJ agonist inactive, CCR6 antag 59, CXCR6 inh 49, NTR1 agonist inactive, APJ antag 47, APJ antag confirm inactive and CXCR6 confirm 51.
Screening CN(C)C(=O)N1CCC(C(=O)N2CCCC(C(=O)c3cccc4ccccc34)C2)CC1 (centres undefined) returned HTR2A ag inactive, APJ agonist inactive, CCR6 antag inactive, CXCR6 inh inactive, NTR1 agonist inactive and APJ antag inactive.
